From article PMC4344132 (Cell, 2014)
One block for each compound: values may come before it. No end group written: not given here.

Experiments:
[1] = test system: histone H3 acetylation in HeLa cells; assay: Histone H3 acetylation level in HeLa cells treated with GCN5/PCAF inhibitor; format: cell-based; conditions: Figure S5C
[2] = test system: AF9 occupancy on MYC in HeLa cells; assay: AF9 occupancy on MYC in HeLa cells treated with GCN5/PCAF inhibitor; format: cell-based; conditions: Figure S5C
Summary of the method: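 HeLa cells (endogenous AF9 has no ChIP-grade antibody, so a line stably expressing Flag-AF9 was used) were treated with the GCN5/PCAF inhibitor. Cells were crosslinked with 1% formaldehyde for 10 min, then quenched with 125 mM glycine. Nuclei were sonicated and immunoprecipitated with 2–4 µg antibody overnight at 4°C, collected with Staph A cells, washed and reverse-crosslinked. MYC DNA was quantified by SYBR Green qPCR. Differences were tested by two-way unpaired Student's t-test.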

[3] = molecular target: human AF9 YEATS (1–138) (human) (UniProt P42568); assay: ITC
AF9 YEATS domain = molecular target: T1, AF9 YEATS domain (Homo sapiens, UniProt P42568); assay: Isothermal titration calorimetry; format: binding; conditions: ITC; different frames of the H3K9ac peptides; Figure 4A
T1 sequence (P42568 1-138 limits assumed): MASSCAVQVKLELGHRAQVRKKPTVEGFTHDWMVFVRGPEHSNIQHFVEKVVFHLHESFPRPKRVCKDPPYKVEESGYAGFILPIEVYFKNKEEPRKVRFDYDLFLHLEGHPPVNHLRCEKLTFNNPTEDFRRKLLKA

- Kd [3]: 11 µM
Compound: H3K18ac peptide (ITC)

- binding (in words) (AF9 YEATS domain): no binding
Compound: H3_7–11K9ac: H3K9ac peptide frame 7–11 (ARK(Ac)ST)

Continued, compound first:

Compound: Clc1ccc(-c2csc(NN=C3CCCC3)n2)cc1 [CPTH2]
- histone H3 acetylation levels [1]: reduced
- AF9 occupancy on MYC [2]: reduced

Compound: H3K9ac peptide with H3R8 substituted with alanine
- fold binding reduction against the H3K9ac peptide [3]: 200 fold

Compound: H3K27ac peptide (ITC)
- Kd [3]: 7 µM
